Measured values taken from ChEMBL document CHEMBL1139658, “Synthesis and screening of bicyclic carbohydrate-based compounds: a novel type of antivirals” (Bioorg Med Chem Lett, 2006).
Values after ≈ are worked out from the molar mass of the structure shown.

How the values were obtained:
Cytomegalovirus [1] = assay: Antiviral activity against Cytomegalovirus Davies in human embryonic lung cells; format: functional, organism-based; details: Human betaherpesvirus 5, Davies
Method in brief: (§1)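 HEL cell monolayers infected at 20 PFU per well, adsorbed 2 h at 37 °C. Medium with serial compound dilutions then added. Giemsa stain on day 7 and plaques counted under the microscope. IC50 is the concentration giving 50% inhibition of virus-induced plaque formation. Minimum cytotoxic concentration scored on day 7 as the lowest concentration causing visible change to the confluent cells.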

Cytomegalovirus [2] = assay: Antiviral activity against Cytomegalovirus AD-169 in human embryonic lung cells; format: functional, organism-based; details: Human betaherpesvirus 5, AD-169, lung; method in brief: as §1
HEL = assay: Cytotoxicity against human embryonic lung cells; format: functional
Method in brief: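 Two HEL cell toxicity read-outs. Cell growth (CC50): growing HEL cells in 96-well plates were given serial compound concentrations for 3 days, then trypsinized and counted with a Coulter counter; CC50 is the concentration cutting cell growth by 50%. Morphology (MCC): on confluent monolayers during the antiviral assay, this is the lowest concentration with microscopically visible toxicity at day 7.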

Row | SMILES | IC50 (Cytomegalovirus [1]) | IC50 (Cytomegalovirus [2]) | MCC (HEL) | CC50 (HEL)
1 | C#CCO[C@@H]1[C@@H](OCC#C)[C@H](c2ccccc2)O[C@@H]2CO[C@@H](c3ccccc3)O[C@@H]12 | 3 µg/mL (≈ 7.42 µM) | 5 µg/mL (≈ 12.4 µM) | 40 µg/mL | 
2 | CO[C@@H]1[C@@H](OC)[C@H](c2ccccc2)O[C@@H]2CO[C@@H](C3CCCCC3)O[C@@H]12 | 3.5 µg/mL (≈ 9.66 µM) | 3.2 µg/mL (≈ 8.83 µM) | 20 µg/mL | 28 µg/mL (≈ 77.2 µM)
3 | O=[N+]([O-])c1ccc([C@@H]2OC[C@H]3O[C@@H](c4ccccc4)[C@H](O)[C@@H](O)[C@@H]3O2)cc1 | 9.3 µg/mL (≈ 24.9 µM) | 10 µg/mL (≈ 26.8 µM) | 50 µg/mL | > 50 µg/mL
4 | CO[C@@H]1[C@@H](OC)[C@H](c2ccccc2)O[C@@H]2CO[C@@H](c3ccc4ccccc4c3)O[C@@H]12 | 0.8 µg/mL (≈ 1.97 µM) | 0.47 µg/mL (≈ 1.16 µM) | ≥ 16 µg/mL | > 50 µg/mL
5 | CO[C@@H]1[C@@H](OC)[C@H](c2ccccc2)O[C@@H]2CO[C@@H](c3ccccc3)O[C@@H]12 | 2.4 µg/mL (≈ 6.73 µM) | 2 µg/mL (≈ 5.61 µM) |  | 
6 | O[C@@H]1[C@@H](O)[C@H](c2ccccc2)O[C@@H]2CO[C@@H](c3ccc4ccccc4c3)O[C@@H]12 | 1.8 µg/mL (≈ 4.76 µM) | 1.3 µg/mL (≈ 3.44 µM) | ≥ 400 µg/mL | 21 µg/mL (≈ 55.5 µM)
7 | CCCCCO[C@@H]1[C@@H](OCCCCC)[C@H](c2ccccc2)O[C@@H]2CO[C@@H](c3ccccc3)O[C@@H]12 | 2.4 µg/mL (≈ 5.12 µM) | > 3.2 µg/mL | 16 µg/mL | 182 µg/mL (≈ 388 µM)
8 | O[C@@H]1[C@@H](O)[C@H](c2ccccc2)O[C@@H]2CO[C@@H](c3ccc(Cl)cc3)O[C@@H]12 | 10 µg/mL (≈ 27.6 µM) | 14 µg/mL (≈ 38.6 µM) | ≥ 100 µg/mL | > 50 µg/mL
9 | CO[C@H]1[C@@H]2O[C@H](c3ccccc3)OC[C@H]2O[C@@H](c2ccccc2)[C@H]1OC | > 50 µg/mL | > 50 µg/mL | 400 µg/mL | 
10 | CCO[C@@H]1[C@@H](OCC)[C@H](Cc2ccccc2)O[C@@H]2CO[C@@H](c3ccccc3)O[C@@H]12 | 3 µg/mL (≈ 7.53 µM) | 2.6 µg/mL (≈ 6.52 µM) | > 120 µg/mL | > 50 µg/mL
11 | CO[C@@H]1[C@@H](OC)[C@H](c2ccccc2)O[C@@H]2CO[C@@H](c3ccc(-c4ccccc4)cc3)O[C@@H]12 | 0.6 µg/mL (≈ 1.39 µM) | 0.8 µg/mL (≈ 1.85 µM) | ≥ 16 µg/mL | > 50 µg/mL
12 | C=CC[C@@H]1O[C@@H]2CO[C@@H](c3ccccc3)O[C@H]2[C@H](OC)[C@H]1OC | > 50 µg/mL | > 50 µg/mL |  | 
13 | C#CCO[C@@H]1[C@@H](OCC#C)[C@H](Cc2ccccc2)O[C@@H]2CO[C@@H](c3ccccc3)O[C@@H]12 | 0.5 µg/mL (≈ 1.19 µM) | 0.5 µg/mL (≈ 1.19 µM) | 40 µg/mL | 
14 | CO[C@@H]1[C@@H](OC)[C@H](Cc2ccccc2)O[C@@H]2CO[C@@H](c3ccccc3)O[C@@H]12 | 5 µg/mL (≈ 13.5 µM) | 20 µg/mL (≈ 54 µM) | 20 µg/mL | > 50 µg/mL
15 | CO[C@@H]1[C@@H](OC)[C@H](c2ccccc2)O[C@@H]2CO[C@@H](c3ccc(C(F)(F)F)cc3)O[C@@H]12 | 3.1 µg/mL (≈ 7.3 µM) | 1.5 µg/mL (≈ 3.53 µM) | ≥ 16 µg/mL | > 50 µg/mL
16 | C=CCO[C@@H]1[C@@H](OCC=C)[C@H](Cc2ccccc2)O[C@@H]2CO[C@@H](c3ccccc3)O[C@@H]12 | 1 µg/mL (≈ 2.37 µM) | 1.2 µg/mL (≈ 2.84 µM) | 20 µg/mL | > 50 µg/mL
17 | CO[C@@H]1[C@@H](OC)[C@H](c2ccccc2)O[C@@H]2CO[C@@H](c3ccc(Cl)cc3)O[C@@H]12 | 4 µg/mL (≈ 10.2 µM) | 5 µg/mL (≈ 12.8 µM) | ≥ 100 µg/mL | > 50 µg/mL
18 | CO[C@@H]1[C@@H](OC)[C@H](c2ccccc2)O[C@@H]2CO[C@@H](c3cccc(Cl)c3)O[C@@H]12 | 3.2 µg/mL (≈ 8.19 µM) | 5 µg/mL (≈ 12.8 µM) | ≥ 40 µg/mL | 
19 | CO[C@H]1[C@H]2O[C@H](c3ccccc3)OC[C@H]2O[C@@H](c2ccccc2)[C@@H]1OC | > 50 µg/mL | > 50 µg/mL | > 400 µg/mL | 
20 | CC(C)CO[C@@H]1[C@@H](OCC(C)C)[C@@H](c2ccccc2)O[C@@H]2CO[C@@H](c3ccccc3)O[C@@H]12 | 3.2 µg/mL (≈ 7.26 µM) | 2.6 µg/mL (≈ 5.9 µM) | 40 µg/mL | 
21 | O[C@@H]1[C@@H](O)[C@H](c2ccccc2)O[C@@H]2CO[C@@H](c3ccc(C(F)(F)F)cc3)O[C@@H]12 | 1.6 µg/mL (≈ 4.04 µM) | 1.6 µg/mL (≈ 4.04 µM) | 400 µg/mL | 35 µg/mL (≈ 88.3 µM)
